Our source for the EC50, selectivity ratio and CC50 values is ChEMBL document CHEMBL3813612, “Carolignans from the Aerial Parts of Euphorbia sikkimensis and Their Anti-HIV Activity” (J Nat Prod, 2016).

Data set [1] relates to Human immunodeficiency virus 1. Description: Antiviral activity against HIV1 NL4-3 infected in human MT4 cells assessed as reduction in viral replication measured on day 3 post infection by luciferase reporter gene assay. Type of data set: functional, organism-based.
Data set [2] is described as follows: Selectivity index, ratio of CC50 for human MT4 cells to EC50 for HIV1 NL4-3 infected in human MT4 cells. The settings on record: read-out: Ratio CC50/EC50. Type of data set: toxicity, cell-based.
The next data set relates to MT4. Description: Cytotoxicity against human MT4 cells assessed as reduction in cell viability after 3 days by CytoTox-Glo assay. In kind it is cell-based. The following applies: mt4, 72 h. An outline of the steps: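 MT4 cells were cultured with various compound concentrations for 3 days. Viability was read by the CytoTox-Glo assay following the manufacturer's protocol. CC50 is the concentration giving a 50% reduction in cell viability.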

The mark [3] stands for this setting: Human immunodeficiency virus 1, NL4-3, MT4, 72 h.

One may read the EC50 as the concentration that produces a half-maximal response. Take `COc1cc(/C=C/C(=O)OCCCc2ccc(O[C@H](COC(=O)/C=C/c3ccc(O)c(OC)c3)[C@@H](OC)c3ccc(O)c(OC)c3)c(OC)c2)ccc1O` (stereo in doubt; 2a): in data set [1] (mt4), the EC50 is above 10 µM.

As usually defined, the CC50 is the concentration that lowers cell viability or growth by half. Turning to `COc1cc(/C=C/C(=O)OCCCc2ccc(O[C@@H](COC(=O)/C=C/c3ccc(O)c(OC)c3)[C@H](OC)c3ccc(O)c(OC)c3)c(OC)c2)ccc1O` (stereo in doubt; 1a), the selectivity ratio in data set [2] was 3.3. The CC50 with MT4 (72 h) was 21 µM. For the same molecule, in data set [1] (setting [3]), the EC50 was found to be 6.3 µM.

Regarding `CCOC(=O)/C=C/c1ccc(O)c(OC)c1` [ETHYL FERULATE], the CC50 with MT4 was above 10 µM. In addition, the EC50 in data set [1] (setting [3]) is above 10 µM.

For the molecule `COc1cc(/C=C/C(=O)O)ccc1O` [FERULATE], the CC50 in the data set on MT4 is above 10 µM. Besides, the EC50 in data set [1] (setting [3]) was above 10 µM.

As to `Cc1cn([C@H]2C[C@H](N=[N+]=[N-])[C@@H](CO)O2)c(=O)[nH]c1=O` [ZIDOVUDINE], the CC50 with MT4 is above 0.1 µM.

For `COc1cc(/C=C/C(=O)OCCCc2ccc(O[C@H](COC(=O)/C=C/c3ccc(O)c(OC)c3)[C@@H](OC)c3ccc(O)c(OC)c3)c(OC)c2)ccc1O` (stereo in doubt; 1b), the selectivity ratio in data set [2] amounted to 3.2. For the same molecule, in the data set on MT4 (72 h), the 50% cytotoxic concentration (CC50) was 17 µM. Also, the EC50 in data set [1] (setting [3]) was 5.3 µM.
